{"source": "ChEMBL document CHEMBL3259602", "about": "“Thiaflavan scavenges radicals and inhibits DNA oxidation: a story from the ferrocene modification” (Eur J Med Chem, 2014)", "key": {"[1]": {"tested_on": "Radical scavenging activity", "assay": "Antioxidant activity assessed as DPPH radical scavenging activity by spectrophotometric analysis", "type": "functional", "summary_of_the_method": "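DPPH in ethanol (about 1.00 absorbance at 517 nm). Compound in DMSO (0.1 mL) was added to 1.9 mL of radical solution at 37.5 or 75.0 μM final, depending on compound. Absorbance decay was followed at 25 °C. The rate constant k was calculated from the initial reaction rate at t = 0.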"}, "[2]": {"assay": "Antioxidant activity assessed as inhibition of AAPH-induced oxidation of DNA measured as TBARS formation by spectrophotometric analysis", "type": "functional", "summary_of_the_method": "(§1)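 DNA sodium salt (2.0 mg/mL) with 40 mM AAPH in phosphate buffer (8.1 mM Na2HPO4, 1.9 mM NaH2PO4, 10.0 mM EDTA), with various compound concentrations in DMSO; DMSO-only blank. Samples were heated at 37 °C. TBARS was read at 535 nm. The inhibition period was taken at the crossing of tangents, then plotted against concentration.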"}, "[3]": {"assay": "Antioxidant activity assessed as inhibition of AAPH-induced oxidation of DNA at 100 uM by spectrophotometric analysis"}, "[4]": {"assay": "Antioxidant activity assessed as galvinoxyl radical scavenging activity by spectrophotometric analysis", "type": "functional", "summary_of_the_method": "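Galvinoxyl in ethanol, absorbance about 1.00 at 428 nm. Compound in DMSO (0.1 mL) was added to 1.9 mL of radical solution at 7.5 or 75.0 μM final, depending on compound. Absorbance decay was recorded at 25 °C. The rate constant k was derived from the initial rate at t = 0.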"}, "[5]": {"assay": "Antioxidant activity assessed as ABTS radical scavenging activity after 16 hrs by spectrophotometric analysis", "type": "functional", "summary_of_the_method": "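Radical cation pre-formed over 16 h, then diluted in ethanol to about 0.70 absorbance at 734 nm. Compound in DMSO (0.1 mL) was added to 1.9 mL of radical solution at 7.5 μM final. Absorbance decay was recorded at 25 °C. The rate constant k was derived from the initial rate (t = 0).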"}, "[6]": {"assay": "Antioxidant activity assessed as inhibition of AAPH-induced oxidation of DNA at 100 uM by spectrophotometric analysis", "type": "functional", "summary_of_the_method": "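Oxidation of 2.0 mg/mL DNA by 40 mM AAPH in phosphate/EDTA buffer at 37 °C, with compound at 100 μM (DMSO vehicle; DMSO-only control). TBARS was monitored at 535 nm (ε 1.56 × 10^5 M⁻¹ cm⁻¹), and its formation rate d[TBARS]/dt was expressed in nM min⁻¹.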"}, "[7]": {"assay": "Antioxidant activity assessed as inhibition of AAPH-induced oxidation of DNA by spectrophotometric analysis", "type": "functional", "summary_of_the_method": "as §1"}, "[8]": {"assay": "Antioxidant activity assessed as inhibition of AAPH-induced oxidation of DNA at 200 uM by spectrophotometric analysis", "type": "functional"}}, "note": "Active and inactive are the calls of the source. No cut-off for these calls is given here."}
{"smiles": "Oc1ccc(C2CSc3ccc(O)cc3O2)cc1", "note": "(stereo unspecified)", "values": [{"measurement": "K", "setting": "[1]", "result": 0.069, "unit": "×10³ /M/s"}, {"measurement": "Activity", "setting": "[2]", "result": 4.1, "unit": "nM/min"}, {"measurement": "Activity", "setting": "[3]", "result": "Active"}, {"measurement": "K", "setting": "[4]", "result": 0.034, "unit": "×10³ /M/s"}, {"measurement": "K", "setting": "[5]", "result": 10.8, "unit": "×10³ /M/s"}, {"measurement": "Activity", "setting": "[6]", "result": "Active"}]}
{"smiles": "Oc1ccc(C2CSc3cc(O)ccc3O2)cc1", "note": "(stereo unspecified)", "values": [{"measurement": "K", "setting": "[1]", "result": 0.043, "unit": "×10³ /M/s"}, {"measurement": "K", "setting": "[4]", "result": 0.025, "unit": "×10³ /M/s"}, {"measurement": "K", "setting": "[5]", "result": 8.92, "unit": "×10³ /M/s"}, {"measurement": "Activity", "setting": "[7]", "result": "Active"}]}
{"smiles": "COc1ccc2c(c1)OC(c1ccc(O)cc1)CS2", "note": "(stereo unspecified)", "values": [{"measurement": "K", "setting": "[5]", "result": 0.168, "unit": "×10³ /M/s"}, {"measurement": "Activity", "setting": "[7]", "result": "Active"}]}
{"smiles": "Cc1c(C)c2c(c(C)c1O)CCC(C)(C(=O)O)O2", "note": "(stereo unspecified)", "values": [{"measurement": "K", "setting": "[1]", "result": 0.353, "unit": "×10³ /M/s"}, {"measurement": "K", "setting": "[4]", "result": 1.7, "unit": "×10³ /M/s"}, {"measurement": "K", "setting": "[5]", "result": 29.2, "unit": "×10³ /M/s"}]}
{"smiles": "COc1ccc2c(c1)SCC(c1ccc(O)c(O)c1)O2", "note": "(stereo unspecified)", "values": [{"measurement": "K", "setting": "[1]", "result": 2.2, "unit": "×10³ /M/s"}, {"measurement": "K", "setting": "[4]", "result": 2.54, "unit": "×10³ /M/s"}, {"measurement": "K", "setting": "[5]", "result": 390, "unit": "×10³ /M/s"}, {"measurement": "Activity", "setting": "[7]", "result": "Active"}]}
{"smiles": "COc1ccc2c(c1)SCC(c1ccc(O)cc1)O2", "note": "(stereo unspecified)", "values": [{"measurement": "Activity", "setting": "[8]", "result": "Active"}, {"measurement": "Activity", "setting": "[2]", "result": 4.2, "unit": "nM/min"}, {"measurement": "K", "setting": "[5]", "result": 0.202, "unit": "×10³ /M/s"}]}
{"smiles": "Oc1ccc2c(c1)SC=C(c1ccccc1)O2", "values": [{"measurement": "K", "setting": "[1]", "result": 0.0071, "unit": "×10³ /M/s"}, {"measurement": "Activity", "setting": "[8]", "result": "Active"}, {"measurement": "Activity", "setting": "[2]", "result": 5.2, "unit": "nM/min"}, {"measurement": "K", "setting": "[5]", "result": 4.89, "unit": "×10³ /M/s"}]}
{"smiles": "Oc1ccc2c(c1)SCC(c1ccc(O)c(O)c1)O2", "note": "(stereo unspecified)", "values": [{"measurement": "K", "setting": "[1]", "result": 1.18, "unit": "×10³ /M/s"}, {"measurement": "K", "setting": "[4]", "result": 0.52, "unit": "×10³ /M/s"}, {"measurement": "K", "setting": "[5]", "result": 11.7, "unit": "×10³ /M/s"}, {"measurement": "Activity", "setting": "[7]", "result": "Active"}]}
{"smiles": "COc1ccc2c(c1)SC=C(c1ccc(O)cc1)O2", "values": [{"measurement": "K", "setting": "[1]", "result": 0.031, "unit": "×10³ /M/s"}, {"measurement": "Activity", "setting": "[8]", "result": "Active"}, {"measurement": "Activity", "setting": "[2]", "result": 5.8, "unit": "nM/min"}, {"measurement": "K", "setting": "[5]", "result": 8.14, "unit": "×10³ /M/s"}]}
{"smiles": "Oc1ccc2c(c1)OC(c1ccc(O)c(O)c1)CS2", "note": "(stereo unspecified)", "values": [{"measurement": "K", "setting": "[1]", "result": 1.61, "unit": "×10³ /M/s"}, {"measurement": "K", "setting": "[4]", "result": 0.57, "unit": "×10³ /M/s"}, {"measurement": "K", "setting": "[5]", "result": 16.7, "unit": "×10³ /M/s"}, {"measurement": "Activity", "setting": "[7]", "result": "Active"}]}
{"smiles": "Oc1ccccc1O", "values": [{"measurement": "K", "setting": "[1]", "result": 1.3, "unit": "×10³ /M/s"}, {"measurement": "K", "setting": "[4]", "result": 1.78, "unit": "×10³ /M/s"}, {"measurement": "K", "setting": "[5]", "result": 2.58, "unit": "×10³ /M/s"}]}
